In one data set the target is Albumin (Bos taurus, UniProt P02769). Kind of data set: Binding affinity to bovine serum albumin by surface plasmon resonance. Type of data set: ADME. Conditions: cattle, isolated protein. The essentials: (§1)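 Biacore SPR. TTL and BSA each amine-coupled (100 µg/mL in 10 mM sodium acetate, pH 5.0) to 8-12 kRU, with an unmodified reference surface. Running buffer 10 mM NaH2PO4, 150 mM NaCl, 0.5% DMSO, pH 7.4. Five-point 2-fold series, typically 0.05-10 µM, in triplicate. 25 °C, 50 µL/min, 60 s association, 200 s dissociation. Double-referenced. KD fitted from at least 10 curves.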
In general terms: SPR reads the build-up and loss of mass on a sensor chip optically.

A further data set deals with J774.A1. Kind of data set: Cytotoxicity against mouse J774A1 cells up to >100 uM after 24 to 48 hrs by MTT assay. Type of data set: functional, cell-based.
The target of the next data set is T1, Tubulin--tyrosine ligase (Homo sapiens, UniProt Q8NG68).
T1 sequence (Q8NG68 whole entry): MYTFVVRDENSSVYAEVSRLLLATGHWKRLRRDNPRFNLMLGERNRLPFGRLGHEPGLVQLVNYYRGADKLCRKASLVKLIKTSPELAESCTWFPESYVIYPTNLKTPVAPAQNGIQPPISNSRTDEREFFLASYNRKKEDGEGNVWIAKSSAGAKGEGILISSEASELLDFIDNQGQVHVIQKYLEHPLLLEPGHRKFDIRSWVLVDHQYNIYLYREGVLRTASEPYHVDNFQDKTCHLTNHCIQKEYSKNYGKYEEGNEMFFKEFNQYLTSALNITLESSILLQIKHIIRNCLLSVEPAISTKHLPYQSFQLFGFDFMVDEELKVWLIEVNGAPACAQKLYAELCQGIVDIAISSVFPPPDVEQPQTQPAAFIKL
Briefly: Binding affinity to TTL by surface plasmon resonance. The method, boiled down: as §1

The target of data set [1] is T2, Tubulin--tyrosine ligase (Homo sapiens) (UniProt Q8NG68).
T2 sequence (whole entry): T1 sequence (Q8NG68 whole entry)
Kind of data set: Inhibition of TTL in human MCF7 cells assessed as increase in delta2-tubulin level at 100 uM after 24 to 48 hrs by Western blot. Type of data set: cell-based. The essentials: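 MCF-7 cells were grown in DMEM with 10% FBS at 37 °C, 5% CO2, seeded at 4 × 10^5 per well, and treated 24 h later with or without 100 µM compound for 24 and 48 h. NP-40 lysates (20 µg protein, Bradford) were run on 10% SDS-PAGE and blotted. Membranes were probed overnight at 4 °C with rabbit polyclonal anti-Δ2-α-tubulin.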
For orientation: A western blot detects proteins with antibodies after separation by electrophoresis.

The test system of another data set is HEK293. Kind of data set: Cytotoxicity against HEK293 cells up to >100 uM after 24 to 48 hrs by MTT assay. In kind it is functional, cell-based. Conditions: Homo sapiens.
The next data set relates to MCF7. Briefly: Cytotoxicity against human MCF7 cells up to >100 uM after 24 to 48 hrs by MTT assay. In kind it is functional, cell-based. In general terms: Tetrazolium dyes change colour on reduction, which living cells bring about.

The source made the active and inactive calls. The rule behind the calls is not given here.

Albumin, sequence (P02769 whole entry): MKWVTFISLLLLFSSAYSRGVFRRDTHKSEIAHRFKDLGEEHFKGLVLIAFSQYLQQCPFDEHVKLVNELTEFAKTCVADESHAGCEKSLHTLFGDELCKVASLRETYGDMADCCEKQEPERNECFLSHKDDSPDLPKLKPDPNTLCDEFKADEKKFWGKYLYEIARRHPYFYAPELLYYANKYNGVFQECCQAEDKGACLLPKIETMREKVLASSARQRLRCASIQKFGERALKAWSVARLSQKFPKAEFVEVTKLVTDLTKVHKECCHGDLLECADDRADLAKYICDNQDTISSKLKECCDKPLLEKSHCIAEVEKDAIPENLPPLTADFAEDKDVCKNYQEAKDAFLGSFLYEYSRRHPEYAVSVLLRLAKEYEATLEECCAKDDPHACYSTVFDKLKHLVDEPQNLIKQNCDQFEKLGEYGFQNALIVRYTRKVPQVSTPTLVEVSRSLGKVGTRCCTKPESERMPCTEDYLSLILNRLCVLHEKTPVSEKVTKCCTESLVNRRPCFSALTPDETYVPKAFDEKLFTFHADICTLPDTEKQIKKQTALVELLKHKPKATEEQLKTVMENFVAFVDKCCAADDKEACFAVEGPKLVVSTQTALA

In the case of `CC1=CC(=O)O[C@@H]1[C@@H](O)/C=C(\C)CC[C@@H]1[C@@]2(C)CCC[C@]3(C)[C@@H]2[C@H](C[C@@]1(C)O)O[C@@H]3O`, the Activity entry at Albumin was “Not Active”. In addition, the outcome in the data set with J774.A1, in the data set on HEK293 and in the data set on MCF7 was inactive. At Tubulin--tyrosine ligase, binding was put at a Kd of 210 µM. For the same compound, in data set [1], the outcome was Active.
